Laboratory results reported in paper PMC8590456 (Nature chemical biology, 2021).

Columns and labels:
CDK12 I733V/Cyclin K = CDK12 I733V/Cyclin K (Homo sapiens, UniProt Q9NYV4, I733V); assay: 32P-labeled ATP mutated CDK12 kinase assay; assay type: biochemical; details: recombinant I733V CDK12 vs wild type
Method in brief: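 GST-CDK12 (714–1063) I733V (site-directed mutagenesis) and GST-cyclin K (1–267) were co-expressed with yeast CAK in Sf9 cells for 72 h. Purification was by GST affinity, TEV tag cleavage and size exclusion. The 0.2 μM complex was preincubated with varying compound concentrations for 5 min at 30 °C. Substrate and 0.2 mM [γ-32P]-ATP were added for 15 min at 30 °C. The reaction was stopped with 50 mM EDTA, spotted onto nitrocellulose, washed in phosphoric acid and scintillation-counted.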

[1] = system: CRBN−/− cells (Jurkat and MOLT4); assay: 3-day growth rate inhibition; assay type: cell-based, Human; details: 72 h
Method in brief: (§1)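 Cells were kept in RPMI 1640 with 10% FBS at 37 °C and 5% CO2, then plated at 6×10^3 cells/well for 24 h. Time 0 was read, then cells were dosed 10 nM–10 μM for 72 h. Viable cells were read by CellTiter-Glo luminescence. GR values, GR50 and GRmax were calculated from time-0 and 72-h data, with growth relative to DMSO. Mean ± s.d., n=3 biologically independent samples, representative of 2 experiments.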

CDK13 = CDK13 (Homo sapiens, UniProt Q14004); assay: Immunoblot of CDK13 protein level in Jurkat cells; assay type: cell-based; details: 6 h, indicated concentrations
Sequence of CDK13 (Q14004 whole entry): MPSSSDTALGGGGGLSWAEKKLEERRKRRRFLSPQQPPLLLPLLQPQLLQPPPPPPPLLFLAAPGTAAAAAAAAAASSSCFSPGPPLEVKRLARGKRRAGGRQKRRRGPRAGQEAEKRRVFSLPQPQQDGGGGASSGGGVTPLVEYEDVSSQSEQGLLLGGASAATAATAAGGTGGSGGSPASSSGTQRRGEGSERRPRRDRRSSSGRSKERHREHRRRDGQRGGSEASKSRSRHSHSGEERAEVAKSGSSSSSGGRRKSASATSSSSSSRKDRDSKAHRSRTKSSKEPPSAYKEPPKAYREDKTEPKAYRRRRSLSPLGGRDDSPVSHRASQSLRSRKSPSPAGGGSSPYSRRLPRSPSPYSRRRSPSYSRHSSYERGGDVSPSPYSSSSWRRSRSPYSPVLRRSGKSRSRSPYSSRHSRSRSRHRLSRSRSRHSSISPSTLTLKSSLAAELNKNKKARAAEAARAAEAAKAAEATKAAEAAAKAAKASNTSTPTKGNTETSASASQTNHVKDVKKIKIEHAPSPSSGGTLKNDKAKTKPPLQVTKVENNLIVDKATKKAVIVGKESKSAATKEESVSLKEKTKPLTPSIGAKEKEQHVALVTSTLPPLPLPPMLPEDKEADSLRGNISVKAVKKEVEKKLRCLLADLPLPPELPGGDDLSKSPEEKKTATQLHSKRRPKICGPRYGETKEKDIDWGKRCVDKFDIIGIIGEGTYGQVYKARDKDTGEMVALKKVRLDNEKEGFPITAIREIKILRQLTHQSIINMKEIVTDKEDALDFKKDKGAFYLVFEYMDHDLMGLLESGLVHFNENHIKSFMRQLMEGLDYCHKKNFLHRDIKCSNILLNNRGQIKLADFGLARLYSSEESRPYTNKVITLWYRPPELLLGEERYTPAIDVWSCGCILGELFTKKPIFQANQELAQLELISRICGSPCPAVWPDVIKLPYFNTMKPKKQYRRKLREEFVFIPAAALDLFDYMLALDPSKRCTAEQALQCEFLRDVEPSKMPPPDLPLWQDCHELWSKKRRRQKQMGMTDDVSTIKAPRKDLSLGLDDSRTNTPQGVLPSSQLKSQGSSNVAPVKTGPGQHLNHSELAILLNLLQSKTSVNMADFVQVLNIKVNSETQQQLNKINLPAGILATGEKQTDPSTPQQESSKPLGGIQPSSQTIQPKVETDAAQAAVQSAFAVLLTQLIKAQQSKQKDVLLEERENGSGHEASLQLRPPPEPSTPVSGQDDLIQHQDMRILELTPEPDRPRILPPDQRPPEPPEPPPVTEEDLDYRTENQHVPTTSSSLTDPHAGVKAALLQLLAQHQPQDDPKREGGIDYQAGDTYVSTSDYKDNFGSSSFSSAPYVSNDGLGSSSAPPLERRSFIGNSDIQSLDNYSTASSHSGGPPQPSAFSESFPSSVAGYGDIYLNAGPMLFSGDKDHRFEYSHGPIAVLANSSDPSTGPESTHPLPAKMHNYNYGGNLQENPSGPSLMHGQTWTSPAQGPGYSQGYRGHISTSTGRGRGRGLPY
Sequence of CDK13 (O75909 whole entry partner): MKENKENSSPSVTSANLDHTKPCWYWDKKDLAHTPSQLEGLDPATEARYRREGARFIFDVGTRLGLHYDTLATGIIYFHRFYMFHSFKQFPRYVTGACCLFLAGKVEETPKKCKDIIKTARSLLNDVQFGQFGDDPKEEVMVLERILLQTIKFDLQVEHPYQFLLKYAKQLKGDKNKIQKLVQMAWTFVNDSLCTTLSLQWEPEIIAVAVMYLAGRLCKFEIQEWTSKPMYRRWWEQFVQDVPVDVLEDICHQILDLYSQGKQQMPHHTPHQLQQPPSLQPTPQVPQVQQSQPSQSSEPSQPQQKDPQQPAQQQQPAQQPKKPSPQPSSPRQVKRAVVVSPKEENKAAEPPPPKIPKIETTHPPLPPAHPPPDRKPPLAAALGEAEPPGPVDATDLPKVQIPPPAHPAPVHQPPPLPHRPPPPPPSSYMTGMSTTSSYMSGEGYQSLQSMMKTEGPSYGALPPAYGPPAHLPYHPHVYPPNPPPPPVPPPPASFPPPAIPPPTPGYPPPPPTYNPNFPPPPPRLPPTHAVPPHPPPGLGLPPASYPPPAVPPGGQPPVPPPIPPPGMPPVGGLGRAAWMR
Method in brief: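 Jurkat cells were treated 6 h with DMSO or CDK12 degraders at the indicated concentrations in a preliminary screen. Lysis was in NP40 buffer with protease and phosphatase inhibitors plus 1 mM PMSF. Immunoblots for CDK12, CDK13 and β-actin were imaged on an infrared scanner.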

Jurkat and MOLT4 cells = assay: Cell cycle analysis by FACS; assay type: cell-based, Human; details: 24 h, BSJ-4-116 50 nM, BSJ-4-116NC 100 nM
Method in brief: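 Jurkat or MOLT4 cells (0.5×10^6) were treated 24 h. They were fixed in ice-cold 70% ethanol at −20 °C, treated with RNase A (0.5 mg/ml), stained with propidium iodide (50 µg/ml) and analysed by flow cytometry. […] is given as mean ± s.d. of n=2 biologically independent samples, representative of 2 experiments.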

Jurkat cells = assay: 3' poly; assay type: cell-based, Human; details: 8 h
Method in brief: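 Poly(A) 3'-end libraries were sequenced. Metagene profiles of normalised reads span gene bodies ±2 kb, with sense and antisense reads shown separately. Differential expression used 3' UTR-associated poly(A)-site counts summed per gene. Intronic versus 3' UTR poly(A) usage was compared by odds ratio for transcripts with TPM > 1.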

Cyclin K = assay: Immunoblot of Cyclin K protein level in Jurkat cells; assay type: cell-based, Human; details: 6 h
CDK9 = CDK9 (Homo sapiens, UniProt P50750+Q96SW2); assay: Immunoblot of CDK9 in parental and resistant cells; assay type: cell-based; details: parental and resistant Jurkat and MOLT4 cells, 250 nM, 8 h
Sequence of CDK9 (P50750 whole entry): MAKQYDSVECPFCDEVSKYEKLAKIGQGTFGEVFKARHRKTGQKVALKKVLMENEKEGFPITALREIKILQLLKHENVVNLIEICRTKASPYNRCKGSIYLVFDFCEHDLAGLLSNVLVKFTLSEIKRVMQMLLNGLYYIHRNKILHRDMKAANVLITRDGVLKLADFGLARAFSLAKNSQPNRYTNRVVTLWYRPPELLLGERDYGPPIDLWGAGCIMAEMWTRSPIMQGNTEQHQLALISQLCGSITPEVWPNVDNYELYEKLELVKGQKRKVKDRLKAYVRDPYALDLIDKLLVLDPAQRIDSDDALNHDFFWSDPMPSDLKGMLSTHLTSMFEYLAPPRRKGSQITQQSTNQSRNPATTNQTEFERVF
Sequence of CDK9 (O60563 whole entry partner): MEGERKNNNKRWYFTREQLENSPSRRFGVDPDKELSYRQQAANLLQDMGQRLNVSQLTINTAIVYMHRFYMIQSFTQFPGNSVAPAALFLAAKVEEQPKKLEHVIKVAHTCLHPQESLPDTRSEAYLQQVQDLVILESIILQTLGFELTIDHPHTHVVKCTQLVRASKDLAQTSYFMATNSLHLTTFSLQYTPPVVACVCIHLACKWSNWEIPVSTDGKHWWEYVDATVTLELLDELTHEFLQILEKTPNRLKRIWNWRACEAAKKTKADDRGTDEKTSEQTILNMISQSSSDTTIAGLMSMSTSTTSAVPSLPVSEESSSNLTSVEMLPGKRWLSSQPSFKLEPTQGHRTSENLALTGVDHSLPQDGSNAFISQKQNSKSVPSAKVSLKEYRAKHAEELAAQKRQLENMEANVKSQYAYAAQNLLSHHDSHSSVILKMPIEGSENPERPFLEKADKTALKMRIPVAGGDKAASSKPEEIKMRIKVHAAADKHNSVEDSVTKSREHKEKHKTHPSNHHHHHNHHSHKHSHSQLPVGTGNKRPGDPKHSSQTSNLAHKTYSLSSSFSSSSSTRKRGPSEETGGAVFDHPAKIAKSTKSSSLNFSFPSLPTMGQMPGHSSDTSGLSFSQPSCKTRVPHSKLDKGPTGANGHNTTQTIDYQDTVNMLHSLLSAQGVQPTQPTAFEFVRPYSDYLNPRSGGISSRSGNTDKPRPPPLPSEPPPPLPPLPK
Sequence of CDK9 (Q96SW2 whole entry): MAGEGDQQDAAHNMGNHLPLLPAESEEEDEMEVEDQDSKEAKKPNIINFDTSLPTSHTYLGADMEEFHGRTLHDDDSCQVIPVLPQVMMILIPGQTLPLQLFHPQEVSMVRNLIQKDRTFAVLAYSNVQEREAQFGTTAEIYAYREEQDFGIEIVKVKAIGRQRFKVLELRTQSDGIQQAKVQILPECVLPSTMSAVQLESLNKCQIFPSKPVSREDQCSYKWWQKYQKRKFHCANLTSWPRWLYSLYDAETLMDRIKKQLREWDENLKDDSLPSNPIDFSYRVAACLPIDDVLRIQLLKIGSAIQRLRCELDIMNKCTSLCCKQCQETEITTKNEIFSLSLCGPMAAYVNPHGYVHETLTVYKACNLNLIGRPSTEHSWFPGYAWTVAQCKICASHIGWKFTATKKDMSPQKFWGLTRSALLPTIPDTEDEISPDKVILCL
Sequence of CDK9 (Q16531 whole entry partner): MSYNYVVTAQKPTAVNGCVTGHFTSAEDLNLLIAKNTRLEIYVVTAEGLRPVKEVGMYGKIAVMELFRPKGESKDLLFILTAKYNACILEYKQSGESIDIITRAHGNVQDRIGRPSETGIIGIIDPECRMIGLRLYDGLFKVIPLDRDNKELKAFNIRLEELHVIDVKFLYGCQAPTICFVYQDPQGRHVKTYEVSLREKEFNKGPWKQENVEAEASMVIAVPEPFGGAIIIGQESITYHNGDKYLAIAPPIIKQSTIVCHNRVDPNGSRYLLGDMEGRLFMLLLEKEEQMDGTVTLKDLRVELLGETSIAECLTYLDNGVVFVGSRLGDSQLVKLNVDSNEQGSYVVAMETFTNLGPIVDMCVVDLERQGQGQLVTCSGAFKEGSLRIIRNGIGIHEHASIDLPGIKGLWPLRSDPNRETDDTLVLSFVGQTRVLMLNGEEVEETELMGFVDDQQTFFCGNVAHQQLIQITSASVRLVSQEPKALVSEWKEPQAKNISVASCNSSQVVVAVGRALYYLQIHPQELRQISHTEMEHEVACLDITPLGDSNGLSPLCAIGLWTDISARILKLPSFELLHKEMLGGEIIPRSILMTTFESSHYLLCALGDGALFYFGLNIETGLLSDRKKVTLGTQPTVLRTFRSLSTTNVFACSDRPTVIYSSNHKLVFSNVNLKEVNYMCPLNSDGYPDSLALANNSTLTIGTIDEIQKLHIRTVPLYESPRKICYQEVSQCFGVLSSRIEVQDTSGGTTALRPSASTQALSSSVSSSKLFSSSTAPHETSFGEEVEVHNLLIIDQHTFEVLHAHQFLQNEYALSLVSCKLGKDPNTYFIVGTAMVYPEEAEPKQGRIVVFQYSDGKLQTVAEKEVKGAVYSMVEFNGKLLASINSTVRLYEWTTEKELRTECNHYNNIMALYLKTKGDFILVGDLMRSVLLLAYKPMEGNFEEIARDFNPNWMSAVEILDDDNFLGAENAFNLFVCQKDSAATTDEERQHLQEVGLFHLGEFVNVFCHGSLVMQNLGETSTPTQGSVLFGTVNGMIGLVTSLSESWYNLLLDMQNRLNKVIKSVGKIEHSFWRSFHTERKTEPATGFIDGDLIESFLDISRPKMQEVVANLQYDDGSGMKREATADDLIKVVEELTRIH
Method in brief: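 Parental and resistant Jurkat and MOLT4 cells were treated 8 h with DMSO, CDK12 degraders or a CDK9 degrader (250 nM). Lysis was in NP40 buffer with protease and phosphatase inhibitors plus 1 mM PMSF. Immunoblots for CDK12 and CDK9, with GAPDH loading control, were imaged on an infrared scanner. Representative of n=2 independent experiments.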

[2] = system: wild-type T-ALL cell lines (Jurkat and MOLT4); assay: 3-day growth rate inhibition; assay type: cell-based, Human; details: GR assay, 72 h
Method in brief: as §1

| SMILES | effect of I733V on binding affinity in in vitro kinase assay (CDK12 I733V/Cyclin K) | sensitivity of CRBN−/− cells in GR assay [1] | CDK13 protein level (CDK13) | cell cycle distribution (Jurkat and MOLT4 cells) | annotated terminal or 3' poly(A) sites (metagene analysis) (Jurkat cells) | downregulated transcripts (Jurkat cells; BSJ-4-116 50 nM, THZ531 250 nM, FDR <= 0.01) | Cyclin K protein level (Cyclin K) | sensitivity of resistant cells to CDK9 degrader (CDK9) | fold less potent than BSJ-4-116 [2] | genes differentially expressed vs DMSO control cells (Jurkat cells; 50 nM) |
| --- | --- | --- | --- | --- | --- | --- | --- | --- | --- | --- |
| CN(C)C/C=C/C(=O)Nc1ccc(C(=O)N2CCC[C@@H](Nc3ncc(Cl)c(-c4c[nH]c5ccccc45)n3)C2)cc1 [THZ531] | loss of binding affinity | responding similarly | no effect | accumulation of G2/M cells | significant loss | 7050 | no effect | – | – | – |
| CC(C)(C)c1cnc(CSc2cnc(NC(=O)C3CCN(CC(=O)NCCOCCOCCOCCNc4cccc5c4C(=O)N(C4CCC(=O)NC4=O)C5=O)CC3)s2)o1 (stereo not shown) [THAL-SNS-032] | – | – | – | – | – | – | – | remained equally sensitive | – | – |
| CC(C)S(=O)(=O)c1ccccc1Nc1nc(N[C@@H]2CCCN(CCCCCCCNC(=O)COc3cccc4c3C(=O)N(C3CCC(=O)N(C)C3=O)C4=O)C2)ncc1Cl (stereo partly shown) [BSJ-4-116NC] | – | responding similarly | no effect | – | – | – | no effect | – | 10 fold | 1 gene |
